Rows were chosen to be rich in hits. Some 3.4% of all compounds tested hit in one or more screens of this group.
ROCK2 inh – inhibitors of human Rho kinase 2; 0.35% of 60,000 active; O75116; inhibition, % at 6 µM; AID 604; purified ROCK2, Kinase-Glo ATP depletion luminescence;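 active = inhibition above the screen-wide mean inhibition plus 3 SD, cut at about 18% in these data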;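 also: plate controls were DMSO wells for no effect and Y-27632 control wells after no-enzyme background subtraction for full effect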
JNK3 inh – inhibitors of human JNK3 kinase; P53779; purified JNK3 kinase activity, HTS; inhibition, % at 8 µM; 0.61% of 60,000 active; AID 746; in the data active = inhibition above about 17%;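 also: 0% = DMSO and 100% = reference inhibitor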
Target sequence (P53779 whole entry, looked up): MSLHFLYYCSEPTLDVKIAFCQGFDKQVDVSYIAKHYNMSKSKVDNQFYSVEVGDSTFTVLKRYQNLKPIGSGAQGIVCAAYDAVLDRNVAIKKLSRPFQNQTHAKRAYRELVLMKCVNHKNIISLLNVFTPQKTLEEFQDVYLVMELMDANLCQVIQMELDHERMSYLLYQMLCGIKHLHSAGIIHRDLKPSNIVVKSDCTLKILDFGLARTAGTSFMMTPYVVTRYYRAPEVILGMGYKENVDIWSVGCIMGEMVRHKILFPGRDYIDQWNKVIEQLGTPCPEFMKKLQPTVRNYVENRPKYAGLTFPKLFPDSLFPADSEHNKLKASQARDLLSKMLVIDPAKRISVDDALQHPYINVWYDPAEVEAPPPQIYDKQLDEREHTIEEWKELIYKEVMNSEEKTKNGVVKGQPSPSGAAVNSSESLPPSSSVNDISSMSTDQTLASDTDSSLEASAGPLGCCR
SF-1 act – SF-1 (human) activation; AID 522; 1.9% of 65,000 active; activation, % at 10 µM; Q13285; CHO-K1 Gal4-SF-1 LBD luciferase reporter; % increase over DMSO SF-1-specific signal;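 active = activation above the mean activation of all tested compounds plus 3 SD, cut at about 50% in these data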
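Material: Gal4–SF-1 LBD one-hybrid luciferase reporter in CHO-K1 cells | Amount: 4,000 cells per well | Compound dosing: 10 µM single point, 1% DMSO | Schedule: 20 h compound treatment, 37 °C | Measured by: SteadyLite luciferase luminescence | Evaluation: Percent activation versus DMSO | Control set: DMSO-treated SF-1-transfected cells as negative, DMSO-treated mock-transfected cells lacking SF-1 as background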
WNV NS2B-NS3 inh – blocks West Nile virus NS2B-NS3 protease activity. AID 577. WNV NS2B-NS3 protease, fluorogenic substrate Ex360/Em465; active compounds read low. z-score (concentration not given with the values). P06935. 0.18% of 65,000 active; in the data active = z-score below about -3
RORa activator – RORA (human) activation; P35398; CHO-K1 Gal4-RORA LBD luciferase reporter, luminescence; percent increase over mock-subtracted basal signal; activation, % at 10 µM; 1.5% of 65,000 active; AID 560;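 active = activation above the mean of all tested compounds plus 3 SD, cut at about 49% in these data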;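 also: 0% = DMSO-treated RORA cells and 100% = added signal equal to DMSO minus mock-transfected cells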
PKA inh – PKA (human) kinase inhibition | P17612 | inhibition, % at 6 µM | PKA Kemptide phosphorylation, Kinase-Glo ATP luminescence | 0.1% of 65,000 active;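 active = inhibition above the screen-wide mean inhibition plus 3 SD, cut at about 21% in these data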
Active calls of the source: *.

Results for Nc1c(C(=O)NCCN2CCOCC2)c2nc3ccccc3nc2n1-c1ccc2c(c1)OCO2 ?
ROCK2 inh: 1; JNK3 inh: 2; SF-1 act: -7; WNV NS2B-NS3 inh: -0.42; RORa activator: 55*; PKA inh: 2

What do the screens show for `O=C(c1ccco1)N1CCN(C2CCCC2)CC1`?
ROCK2 inh: -5; JNK3 inh: -1; SF-1 act: 15; WNV NS2B-NS3 inh: 0.46; RORa activator: 18; PKA inh: -7

How did COC(=O)C1CCN(C(=O)COc2cc3sc(C)nc3c3sccc23)CC1 do in these assays?
ROCK2 inh: -1; JNK3 inh: -4; SF-1 act: -10; WNV NS2B-NS3 inh: -0.93; RORa activator: -10; PKA inh: -2

How did c1ccc(Nc2ncnc3c2oc2ccccc23)cc1 do in these assays?
ROCK2 inh: 3; JNK3 inh: 3; SF-1 act: 65*; WNV NS2B-NS3 inh: 1.4; RORa activator: 27; PKA inh: 5

Results for O=C(CCC(=O)c1ccc[nH]1)c1ccc(Cl)cc1 ?
ROCK2 inh: 4; JNK3 inh: 8; SF-1 act: 52*; WNV NS2B-NS3 inh: -0.78; RORa activator: 26; PKA inh: 10

Results for O=C(Nc1ccc(NC(=O)C2CC2)nc1)c1ccccn1 ?
SF-1 act: 13; WNV NS2B-NS3 inh: -0.03; RORa activator: 8; PKA inh: 2

How did CCOC(=O)CSc1nnc(-c2ccc(OC)cc2OC)o1 do in these assays?
ROCK2 inh: 2; JNK3 inh: -2; SF-1 act: 5; WNV NS2B-NS3 inh: 0.75; RORa activator: 15; PKA inh: 5

What do the screens show for `O=C(NCc1ccco1)c1ccc2ccccc2c1`?
ROCK2 inh: -3; JNK3 inh: 3; SF-1 act: 48; WNV NS2B-NS3 inh: 0.61; RORa activator: 68*; PKA inh: -7

How did O=C(Nc1ccc(N2CCOCC2)c(Cl)c1)c1ccc(Br)o1 do in these assays?
ROCK2 inh: 6; JNK3 inh: 4; SF-1 act: 67*; WNV NS2B-NS3 inh: 0.32; RORa activator: 55*; PKA inh: -1

What do the screens show for `CN1CCN(S(=O)(=O)c2cccc(C(=O)Nc3sc4c(c3C(N)=O)CCCC4)c2)CC1`?
ROCK2 inh: 2; JNK3 inh: 2; SF-1 act: 2; WNV NS2B-NS3 inh: -0.82; RORa activator: 10; PKA inh: 12

What do the screens show for `CCc1ccc(NC(=O)c2noc3c2CCCCC3)cc1`?
ROCK2 inh: 6; JNK3 inh: -5; SF-1 act: 67*; WNV NS2B-NS3 inh: -0.91; RORa activator: 67*; PKA inh: 7

How did CCn1cnc2cc(NCc3ccncc3)ccc21 do in these assays?
ROCK2 inh: 6; JNK3 inh: -4; SF-1 act: 8; WNV NS2B-NS3 inh: 0.03; RORa activator: -10; PKA inh: 10

How did Cc1ccc(C(=O)Nc2ccc3c(c2)ncn3C)cc1 do in these assays?
ROCK2 inh: 9; JNK3 inh: 2; SF-1 act: 38; WNV NS2B-NS3 inh: 0.27; RORa activator: 52*; PKA inh: 9

Results for O=C(Oc1ccc(-c2ccccc2)cc1)N1CCOCC1 ?
ROCK2 inh: 0; JNK3 inh: -1; SF-1 act: 43; WNV NS2B-NS3 inh: 0.09; RORa activator: 61*; PKA inh: -2

Results for COC(=O)c1c(NC(=O)c2c(C)noc2C)sc2c1CCCCCC2 ?
ROCK2 inh: 2; JNK3 inh: -4; SF-1 act: 4; WNV NS2B-NS3 inh: -0.6; RORa activator: -19; PKA inh: 3

What do the screens show for `CN1CCc2c(sc3c2C(=O)NC(c2ccco2)N3)C1` (stereo not given)?
ROCK2 inh: 9; JNK3 inh: 1; SF-1 act: 6; WNV NS2B-NS3 inh: -0.36; RORa activator: -2; PKA inh: 9

How did O=C(CSc1nnc(-c2ccc(O)cc2)o1)N1CCOCC1 do in these assays?
ROCK2 inh: 6; JNK3 inh: 3; SF-1 act: 29; WNV NS2B-NS3 inh: -0.29; RORa activator: 45; PKA inh: 2

What do the screens show for `COc1ccc2[nH]c(=O)c3c(c2c1)OC(C)(C)C=C3`?
ROCK2 inh: 23*; JNK3 inh: 5; SF-1 act: -25; WNV NS2B-NS3 inh: -1.1; RORa activator: -58; PKA inh: 16

How did CSc1cccc(NC(=O)Nc2ccccc2)c1 do in these assays?
ROCK2 inh: 1; JNK3 inh: 2; SF-1 act: 50*; WNV NS2B-NS3 inh: 2; RORa activator: 63*; PKA inh: -4

What do the screens show for `c1ccc2c(c1)nc(Nc1ccc3c(c1)OCO3)c1nnnn12`?
ROCK2 inh: 10; JNK3 inh: -6; SF-1 act: 18; WNV NS2B-NS3 inh: -0.37; RORa activator: 38; PKA inh: 8

Results for O=C(Cc1cccs1)Nc1ccc(NC(=O)c2ccco2)cc1 ?
SF-1 act: 37; WNV NS2B-NS3 inh: -0.55; RORa activator: 32; PKA inh: 3

Results for Cc1cccc(Nc2ncc3c(n2)CC(C)CC3=O)c1 (stereo not given) ?
ROCK2 inh: 0; JNK3 inh: 8; SF-1 act: 72*; WNV NS2B-NS3 inh: -1.1; RORa activator: 72*; PKA inh: 8

How did O=C(NC1CCCC1)c1cccc(S(=O)(=O)N2CCCCC2)c1 do in these assays?
ROCK2 inh: -2; JNK3 inh: -5; SF-1 act: -1; WNV NS2B-NS3 inh: 0.45; RORa activator: -12; PKA inh: 8

Results for CCOC(=O)C1=CN(C)C=C(C(=O)OCC)C1c1ccsc1 ?
ROCK2 inh: 4; JNK3 inh: 1; SF-1 act: 2; WNV NS2B-NS3 inh: 0.53; RORa activator: -10; PKA inh: 3

What do the screens show for `CCN(CC)c1ccc(NC(=O)c2cccc(C)c2OC)c(C)c1`?
ROCK2 inh: 11; JNK3 inh: -4; SF-1 act: 66*; WNV NS2B-NS3 inh: -0.34; RORa activator: 73*; PKA inh: 2

What do the screens show for `CCC(C(=O)O)n1nnc(-c2ccc(-c3ccc(OC)cc3)cc2)n1` (stereo not given)?
ROCK2 inh: 4; JNK3 inh: -3; SF-1 act: -1; WNV NS2B-NS3 inh: 0.39; RORa activator: 23; PKA inh: 10

How did CCOC(=O)C1CCN(C(=O)CN(c2cc(OC)ccc2OC)S(=O)(=O)c2ccccc2)CC1 do in these assays?
ROCK2 inh: 3; JNK3 inh: -1; SF-1 act: -15; WNV NS2B-NS3 inh: -1.2; RORa activator: -2; PKA inh: 1

Results for Cc1noc(C)c1C(=O)OCC(=O)c1ccc[nH]1 ?
ROCK2 inh: 4; JNK3 inh: 0; SF-1 act: 14; WNV NS2B-NS3 inh: -1.3; RORa activator: 18; PKA inh: 4
